Reference: paper PMC11555253 (Scientific Reports, 2024)

Assays:
α-glucosidase [1] = assay: Enzyme kinetic study; format: biochemical, Saccharomyces cerevisiae; settings: Km increased, Vmax constant with rising inhibitor concentration
Outline: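 Yeast α-glucosidase (1 U/mL) was preincubated 15 min at 30 °C with test compound at 0, 12.5, 25 and 50 µM or 0, 15, 30 and 60 µM. p-Nitrophenyl α-D-glucopyranoside was then added at graded concentrations, and absorbance change at 405 nm was followed for 20 min. Double-reciprocal plots were made, and KI was taken from a replot of apparent Km versus inhibitor concentration.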

α-glucosidase [2] = assay: Fluorescence quenching measurements and thermodynamic analysis of binding; design: species or system Saccharomyces cerevisiae
Outline: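 α-Glucosidase (0.1 U/mL) was equilibrated 10 min with test compound at 0 to 1.0 µM. Emission was scanned from 300–450 nm with excitation at 280 nm in a 1.0 cm quartz cell, and enzyme-free compound background was subtracted. Spectra covered 20–60 °C. KA came from F0/(F0–F) versus total drug concentration at 20 °C and 60 °C, with binding-site number at 20 °C.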

[3] = test system: Saccharomyces cerevisiae α-glucosidase; assay: α-Glucosidase inhibition assay; format: biochemical; settings: IC50 compared with acarbose

Row | Structure (SMILES) | inhibition mode (α-glucosidase [1]) | KA (binding constant) (α-glucosidase [2]; 20 °C) | KA (binding constant) (α-glucosidase [2]; 60 °C) | times more potent than acarbose [3]
1 | COc1ccccc1NC(=O)Cn1cc(CSc2nc3ccccc3c3nc4ccccc4n23)nn1 [27e, 2-(4-((benzo[4,5]imidazo[1,2-c]quinazolin-6-ylthio)methyl)-1H-1,2,3-triazol-1-yl)-N-(2-methoxyphenyl)acetamide] | competitive inhibition | 6.8 × 10 ^4 L mol^–1 s^–1 | 5.0 × 10 ^4 L mol^–1 s^–1 | –
2 | COc1ccccc1NC(=O)Cn1cc(CSc2nc3ccccc3c3nc(-c4ccccc4)c(-c4ccccc4)n23)nn1 [19e, 2-(4-(((2,3-diphenylimidazo[1,2-c]quinazolin-5-yl)thio)methyl)-1H-1,2,3-triazol-1-yl)-N-(2-methoxyphenyl)acetamide] | competitive inhibition | 4.8 × 10 ^4 L mol^–1 s^–1 | 2.7 × 10 ^4 L mol^–1 s^–1 | 15 times
